Results collected from several papers.
Lines come from different studies, so protocols differ.
Target: Focal adhesion kinase 1 (PTK2, Homo sapiens, UniProt Q05397)

C[C@H]1CCN(c2nccc(-c3cnn4ncccc34)n2)C1
remaining binding (binding; 1 µM): 100%

Cc1cc(-c2cc(C(F)(F)F)ccc2O[C@H]2C[C@@]2(CNS(=O)(=O)c2ccc([N+](=O)[O-])cc2)c2ccc(F)cc2F)[nH]n1
remaining binding (cell-free assay; competition with immobilised ligand; 0.3 µM): 22%

N[C@H]1CCN(c2nccc(-c3cnn4ncccc34)n2)C1
remaining binding (binding; 1 µM): 100%

Cc1c(C(=O)O)cc(-c2ccc(C3CCNCC3)cc2)c2ccc(-c3ccc(C(F)(F)F)cc3)cc12
remaining binding (binding; competition with immobilised ligand; 1 µM): 100%

O=C(NCC1CCOCC1)c1n[nH]cc1NC(=O)c1c(F)cccc1F
remaining binding (binding; competition with immobilised ligand; 1 µM): 100%

O=C(NCCCN1CCOCC1)c1ccc(Nc2nccc(-c3cc4ccccc4s3)n2)cc1
remaining binding (binding; competition with immobilised ligand; 1 µM): 100%

C[C@@H]1CN(c2ccc3ncc(-c4ccc5[nH]nc(C6CC6)c5c4)n3n2)C[C@H](C)O1
remaining binding (binding; competition with immobilised ligand; 50 nM): 98%

O=C(c1ccc(Nc2nccc(-c3cc4ccccc4s3)n2)cc1)N1CCC(N2CCCC2)CC1
remaining binding (binding; competition with immobilised ligand; 1 µM): 81%

CN(C)c1nccc(-c2cnn3ncccc23)n1
remaining binding (binding; 1 µM): 79%

N#Cc1ccccc1CSc1nnc2c(n1)[nH]c1ccccc12
remaining binding (binding; competition with immobilised ligand; 10 µM): 98%

COc1cc(-c2cn(C3CCc4ccccc4N(CC(F)(F)F)C3=O)nn2)ccc1-n1ccc(C)n1 (stereo not shown)
remaining binding (cell-free assay; competition with immobilised ligand; 1 µM): 100%

CCN1CCN(Cc2ccc(C(=O)Nc3ccc(C)c(Oc4ccc5c(c4)CC(=O)N5)c3)cc2C(F)(F)F)CC1
remaining binding (binding; competition with immobilised ligand; 1 µM): 77%

O=C(N[C@H]1CCCCC/C=C\C2C[C@@]2(C(=O)O)NC(=O)[C@@H]2C[C@@H](Oc3ccncc3)CN2C1=O)OC1CCCC1 (stereo partly shown)
remaining binding (binding; competition with immobilised ligand; 1 µM): 97%

CN(CCCC(F)(F)F)c1nccc(-c2cnn3ncccc23)n1
remaining binding (binding; 1 µM): 100%

CCS(=O)(=O)c1cc2cc(C[C@@](O)(CC(C)(C)c3ccc(F)cc3C(N)=O)C(F)(F)F)[nH]c2cn1
remaining binding (cell-free assay; competition with immobilised ligand; 1 µM): 100%

CN(C)c1ncc(F)c(-c2cnn3ncccc23)n1
remaining binding (binding; 1 µM): 100%

O=C1CCc2cc(Nc3cc(OC4CCOCC4)c([N+](=O)[O-])cc3Cl)ccc2N1
remaining binding (cell-free assay; competition with immobilised ligand; 1 µM): 100%

Cc1cnc(Nc2ccc(C(=O)N3CCC(N4CCCC4)CC3)cc2)nc1-c1cc2ccccc2s1
remaining binding (binding; competition with immobilised ligand; 1 µM): 100%

CC(=O)C1=C(C)N(c2cccc(C(F)(F)F)c2)C(=O)N[C@@H]1c1ccc(C#N)nc1
remaining binding (cell-free assay; competition with immobilised ligand; 1 µM): 100%

COc1ncc2cc3ccccc3nc2c1C#N
remaining binding (cell-free assay; competition with immobilised ligand; 5 µM): 100%

O=C(O)c1cc(-c2ccc(C3CCNCC3)cc2)c2ccc(-c3ccc(C(F)(F)F)cc3)cc2c1
remaining binding (cell-free assay; competition with immobilised ligand; 1 µM): 100%

COc1cnc(Nc2cccc(S(N)(=O)=O)c2)nc1N1CCN(c2ccccc2)C(=O)C1
remaining binding (binding; competition with immobilised ligand; 1 µM): 99%
